{"source": "ChEMBL document CHEMBL1123459", "about": "“Synthesis and dopaminergic binding of 2-aryldopamine analogues: phenethylamines, 3-benzazepines, and 9-(aminomethyl)fluorenes” (J Med Chem, 1986)", "key": {"[1]": {"biological_target": "T1, D(1A) dopamine receptor (Rattus norvegicus, UniProt P18901)", "T1 sequence (P18901 whole entry)": "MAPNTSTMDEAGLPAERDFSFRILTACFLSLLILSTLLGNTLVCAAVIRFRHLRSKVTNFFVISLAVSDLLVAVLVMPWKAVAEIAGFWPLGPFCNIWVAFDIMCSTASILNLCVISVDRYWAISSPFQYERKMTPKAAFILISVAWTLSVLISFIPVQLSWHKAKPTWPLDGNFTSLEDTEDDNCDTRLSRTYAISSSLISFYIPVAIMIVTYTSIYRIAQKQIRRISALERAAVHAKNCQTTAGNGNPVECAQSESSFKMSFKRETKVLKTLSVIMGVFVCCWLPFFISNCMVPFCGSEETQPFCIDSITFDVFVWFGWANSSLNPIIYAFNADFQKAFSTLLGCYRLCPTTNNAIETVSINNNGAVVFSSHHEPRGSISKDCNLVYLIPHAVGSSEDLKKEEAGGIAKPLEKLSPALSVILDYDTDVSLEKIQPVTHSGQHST", "test": "Displacement of [3H]fenoldopam from Dopamine receptor D1 of rat striatum membranes", "type": "cell membranes, Membrane"}, "[2]": {"biological_target": "D(2) dopamine receptor (Bos taurus) (UniProt P20288)", "sequence (P20288 whole entry)": "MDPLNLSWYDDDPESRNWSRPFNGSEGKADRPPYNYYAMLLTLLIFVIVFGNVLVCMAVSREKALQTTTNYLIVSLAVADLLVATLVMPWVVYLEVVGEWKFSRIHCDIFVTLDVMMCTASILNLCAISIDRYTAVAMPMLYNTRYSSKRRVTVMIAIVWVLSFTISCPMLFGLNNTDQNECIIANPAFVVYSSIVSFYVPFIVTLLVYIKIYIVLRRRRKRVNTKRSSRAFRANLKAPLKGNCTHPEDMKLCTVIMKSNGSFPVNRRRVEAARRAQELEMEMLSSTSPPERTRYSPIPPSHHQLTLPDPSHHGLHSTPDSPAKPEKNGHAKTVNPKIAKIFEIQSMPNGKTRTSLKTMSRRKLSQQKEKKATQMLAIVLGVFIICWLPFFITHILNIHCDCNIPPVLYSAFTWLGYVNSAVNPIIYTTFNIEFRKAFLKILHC", "test": "Compound was tested for inhibition of [3H]spiroperidol binding against Dopamine receptor D2 at 10e-5 M; IA= Inactive"}, "[3]": {"biological_target": "D(2) dopamine receptor (Bos taurus) (UniProt P20288)", "test": "Compound was tested for inhibition of [3H]spiroperidol binding against Dopamine receptor D2 at 10e-5 M"}, "[4]": {"biological_target": "T1, D(1A) dopamine receptor", "test": "Compound was tested for binding affinity against dDopamine receptor D1 using [3H]fenoldopam as a radioligand"}, "[5]": {"biological_target": "D(2) dopamine receptor (Bos taurus, UniProt P20288)", "sequence (P20288 whole entry)": "as above", "test": "Compound was tested for inhibition of [3H]spiroperidol binding against Dopamine receptor D2", "method_in_brief": "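Washed bovine anterior pituitary membranes (500 μg protein) incubated 20 min at 37 °C with 0.2–0.3 nM [3H]spiroperidol in Tris-HCl pH 7.4, MgSO4, 2 mM EDTA, 0.1% ascorbate.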"}}, "data": [{"smiles": "Oc1ccc(-c2c(O)c(O)c(Cl)c3c2CCNCC3)cc1", "values": [{"measurement": "Ki", "setting": "[1]", "value": 1630, "unit": "nM"}, {"measurement": "inhibition", "setting": "[2]", "value": "< 20", "unit": "%"}]}, {"smiles": "NCCc1ccc(O)c(O)c1-c1ccccc1", "values": [{"measurement": "Ki", "setting": "[1]", "value": 1500, "unit": "nM"}, {"measurement": "inhibition", "setting": "[2]", "value": "< 20", "unit": "%"}]}, {"smiles": "Oc1c(O)c(-c2ccccc2)c2c(c1Cl)CCNCC2", "values": [{"measurement": "Ki", "setting": "[1]", "value": 700, "unit": "nM"}, {"measurement": "inhibition", "setting": "[3]", "value": 27, "unit": "%"}]}, {"smiles": "NCCc1ccc(O)c(O)c1-c1ccc(O)cc1", "values": [{"measurement": "Ki", "setting": "[1]", "value": 1650, "unit": "nM"}, {"measurement": "inhibition", "setting": "[2]", "value": "< 20", "unit": "%"}]}, {"smiles": "Oc1cc2c(cc1O)CCNCC2", "values": [{"measurement": "Ki", "setting": "[4]", "value": 970, "unit": "nM"}]}, {"smiles": "CCCN(CCC)CCc1ccc(O)c(O)c1-c1ccccc1", "values": [{"measurement": "Ki", "setting": "[1]", "value": 1940, "unit": "nM"}, {"measurement": "inhibition", "setting": "[3]", "value": 29, "unit": "%"}]}, {"smiles": "NCC1c2ccccc2-c2c1ccc(O)c2O", "note": "(stereo unspecified)", "values": [{"measurement": "Ki", "setting": "[1]", "value": 380, "unit": "nM"}, {"measurement": "inhibition", "setting": "[3]", "value": 20, "unit": "%"}]}, {"smiles": "NCC1c2cc(O)ccc2-c2c1ccc(O)c2O", "note": "(stereo unspecified)", "values": [{"measurement": "Ki", "setting": "[1]", "value": 43, "unit": "nM"}, {"measurement": "Ki", "setting": "[5]", "value": 5740, "unit": "nM"}]}, {"smiles": "Oc1cc2c(c(-c3ccccc3)c1O)CCNCC2", "values": [{"measurement": "Ki", "setting": "[1]", "value": 1790, "unit": "nM"}, {"measurement": "inhibition", "setting": "[2]", "value": "< 20", "unit": "%"}]}, {"smiles": "CCCN(CCC)CCc1ccc(O)c(O)c1-c1ccc(O)cc1", "values": [{"measurement": "Ki", "setting": "[1]", "value": 1740, "unit": "nM"}, {"measurement": "Ki", "setting": "[5]", "value": 1800, "unit": "nM"}]}, {"smiles": "Oc1ccc(-c2c(O)c(O)cc3c2CCNCC3)cc1", "values": [{"measurement": "Ki", "setting": "[1]", "value": "> 3000", "unit": "nM"}, {"measurement": "inhibition", "setting": "[2]", "value": "< 20", "unit": "%"}]}]}
